A selection: hits, their analogues and other compounds. The true share with any hit is near 2.4%.
NPY-Y1 PAM-ag: human NPY-Y1 potentiation or agonism, primary screen; NPY-Y1 expressing cells, potentiator/agonist activation; 220,000 tested, 0.37% active; activation, % at 3.6 µM; P25929; in the data active = activation above about 33%, passing the limit was not always enough;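 note: cells stimulated with NPY at EC10 then isoproterenol at EC100; 0% = low agonist plus stimulus and 100% = saturating agonist plus stimulus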
Target sequence (P25929 whole entry, looked up): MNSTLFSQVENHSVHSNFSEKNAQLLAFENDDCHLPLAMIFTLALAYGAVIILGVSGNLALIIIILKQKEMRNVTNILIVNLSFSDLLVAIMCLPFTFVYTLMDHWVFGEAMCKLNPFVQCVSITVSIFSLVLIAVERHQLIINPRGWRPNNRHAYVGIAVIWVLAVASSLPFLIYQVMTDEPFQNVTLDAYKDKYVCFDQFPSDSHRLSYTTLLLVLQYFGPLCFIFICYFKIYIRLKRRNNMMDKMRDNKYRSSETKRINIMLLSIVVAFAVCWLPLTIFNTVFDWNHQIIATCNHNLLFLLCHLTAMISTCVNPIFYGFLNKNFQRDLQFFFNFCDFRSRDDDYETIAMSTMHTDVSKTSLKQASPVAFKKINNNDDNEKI
S1P4 antag: antagonists of human S1P4 receptor | O95977 | 220,000 tested, 0.26% active | inhibition, % at 4.98 µM | AID 1510 | S1P4-expressing cells, antagonist mode, reporter read-out; in the data active = inhibition above about 29%;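 note: 0% = wells stimulated with agonist and 100% = vehicle wells without agonist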
NPY-Y1 antag: blocks the human neuropeptide Y Y1 receptor | P25929 | HEK293-CNG Y1 cells, membrane potential fluorescence; NPY at EC95, then isoproterenol | inhibition, % at 3.6 µM | 200,000 tested, 1% active | AID 1040;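 active = inhibition above the campaign mean inhibition of all tested compounds plus 3 SD, cut at about 20% in these data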;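 note: 0% = DMSO wells given NPY plus isoproterenol and 100% = isoproterenol alone without NPY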
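Assay system: HEK293 Y1/CNG channel cell line; Doses: single compound dose of 3.6 µM, 0.4% DMSO; Timing: dye 3 h, compound 60 min room temperature, stimulation 45 min; Technique: Membrane-potential fluorescent dye readout; Measure: % inhibition of NPY effect.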
S1P4 agonist: agonists of human S1P4 receptor; O95977; S1P4-expressing cell line, agonist reporter assay; activation, % at 4.98 µM; 220,000 tested, 0.35% active; in the data active = activation above about 11%;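 note: 0% = DMSO vehicle and 100% = reference agonist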
NPY-Y2 antag: blocks the human neuropeptide Y Y2 receptor. 140,000 tested, 0.99% active. inhibition, % at 2.7 µM. NPY-Y2 expressing cells, antagonist mode. AID 793. P49146; in the data active = inhibition above about 17%;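 note: 0% = vehicle with agonist challenge and 100% = reference antagonist with challenge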
NPY-Y2 PAM-ag: human NPY-Y2 potentiation or agonism, primary screen | cells expressing NPY-Y2, potentiator/agonist read-out | AID 1359 | 220,000 tested, 0.45% active | activation, % at 3.6 µM; in the data active = activation above about 27%;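 note: cells stimulated with NPY near EC25 plus isoproterenol at EC100; 0% = vehicle plus submaximal agonist and 100% = vehicle plus saturating agonist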
* hit, by the source's call; / = not tested or not shown.

SMILES	NPY-Y1 PAM-ag	S1P4 antag	NPY-Y1 antag	S1P4 agonist	NPY-Y2 antag	NPY-Y2 PAM-ag
CC1=C(C(=O)NCCN2CCN(C)CC2)C2(CCC(C)CC2)OC1=O (centres undefined)	-7.7	1.0	-0.1	1.3	-1.8	47.5*
COc1ccc(/C=C/C(=O)Nc2cc(S(=O)(=O)N3CCOCC3)ccc2C)cc1OC	1.7	5.7	-4.2	-0.3	/	-11.7
Cc1ccc(NC(=O)CCn2nnc3ccccc32)cc1	6.3	-9.6	3.1	0.5	/	8.7
CC(C)c1ccc(/C=C/C(=O)NCCCc2ccccc2)cc1	-14.3	-3.9	25.2*	1.4	29.9*	-28.4
FC(F)(F)c1cccc(NC(=S)N2CCCCCC2)c1	4.6	10.5	7.1	1.6	/	5.5
COc1ccc(C2c3c(-c4ccccc4)n[nH]c3C(=O)N2c2ccc(C(=O)O)cc2)cc1 (centres undefined)	-25.5	-5.7	/	-0.8	/	-18.4
COC(=O)c1sc(C(C)(C)C)cc1CS(=O)(=O)c1ccc(Cl)cc1	-12.8	-10.9	/	0.2	/	-13.1
CCOC(=O)C1CCN(c2ncnc3c2c(-c2ccccc2)cn3-c2ccccc2)CC1	-14.5	5.2	1.6	-1.0	/	-0.6
O=C(NCCN1CCN(c2ccccc2)CC1)C1CCN(S(=O)(=O)N2CCOCC2)CC1	31.8*	-4.0	-1.7	3.5	-1.1	-8.1
N#Cc1c(NC(=O)c2ccc(Cn3cc(Br)cn3)o2)sc2c1CCCCC2	10.1	-15.5	-7.0	0.1	0.8	-7.6
CCOC(=O)c1c(C)oc2ccc(O)c(CN3CCCCC3)c12	-32.4	4.8	26.9*	-0.7	22.3*	-9.8
Cc1ccccc1NC(=O)/C(=C/c1ccccc1)c1ccccc1	0.1	-13.7	21.1*	1.6	17.9*	-12.1
COC(=O)C1=NNC2(C)C(=O)N(c3ccc(C)cc3)C(=O)C12 (centres undefined)	8.6	8.5	/	-1.2	/	-1.1
CCOc1ccc(N2CC(C(=O)Nc3cccc(S(=O)(=O)NC4=NCCC4)c3)CC2=O)cc1 (centres undefined)	15.1	-25.1	/	0.4	/	5.7
Cc1ccc(-n2c(C)cc(C=C(C#N)C#N)c2C)cc1	-25.2	-21.6	31.7*	1.8	18.2*	-13.1
Cc1nc(N2CCCCC2)sc1C(=O)c1ccc(Cl)c([N+](=O)[O-])c1	47.9*	14.0	-10.8	2.0	/	46.7*
COc1ccc(C)cc1N(C(=O)c1ccccc1F)c1nc2ccccc2s1	-21.6	13.0	13.7	-1.9	0.5	-10.1
CCOc1ccc(N2C(=O)CC(N(Cc3ccco3)C(C)=O)C2=O)cc1 (centres undefined)	14.0	-11.6	3.6	1.5	/	3.9
CCOc1ccc(-c2cc(C(=O)Nc3ccc4c(c3)OCCO4)c3ccccc3n2)cc1	-8.0	13.2	27.4*	1.8	7.6	-12.4
COc1ccc(NC(=O)CCCC2CCCCC2)cc1S(=O)(=O)N1CCCCC1	-17.0	3.1	29.2*	2.5	17.7*	-6.9
Cc1noc(C)c1S(=O)(=O)N(CCc1ccccc1)Cc1ccccc1	-17.4	-9.7	24.3*	0.0	20.2*	-23.0
COc1ccccc1NC(=O)COn1nnc2ccc(S(=O)(=O)N3CCOCC3)cc21	15.1	-9.3	3.1	-0.3	/	14.5
CCOC(=O)C1CCN(CC(=O)Nc2cc(S(=O)(=O)N3CCOCC3)ccc2C)CC1	-19.4	-0.8	4.3	2.5	/	-11.8
Cc1ccc(C(C)C)c(OCCCN2C(=O)NC(C)(C)C2=O)c1	-4.1	-3.3	-2.5	-2.0	3.2	-8.2
O=C(Cn1cc(C(F)(F)F)cc(Cl)c1=O)NCCc1ccccc1	0.8	-6.0	4.7	-1.9	1.8	-3.9
CN(CCO)c1cc(NCCCN2CCC(Cc3ccccc3)CC2)c2nonc2c1[N+](=O)[O-]	50.6*	-9.3	-1.9	-0.1	/	28.8*
COc1ccc(COCC(O)CN2CCOCC2)cc1OC (centres undefined)	54.3*	3.8	-12.1	-0.2	-0.9	78.5*
COc1ccccc1NC(=S)Nc1cccc2cnccc12	65.6*	8.8	-14.0	0.0	-3.0	88.7*
Cc1ccc(Nc2c(-c3ccc(N4CCOCC4)cc3)nc3ncccn23)cc1	-19.7	14.1	7.5	-0.9	-0.4	3.1

Source: PubChem (The Scripps Research Institute Molecular Screening Center)
